Measurements published in ChEMBL document CHEMBL3352678, “Synthesis and acetylcholinesterase inhibitory activity of Mannich base derivatives flavokawain B” (Bioorg Med Chem Lett, 2014).

Assays:
Acetylcholinesterase [1] = target: T1, Acetylcholinesterase (Rattus norvegicus, UniProt P37136); assay: Inhibition of Sprague-Dawley rat brain AChE using acetylthiocholin iodide as substrate preincubated for 25 mins by Ellman's/UV-vis spectroscopy analysis
T1 sequence (P37136 whole entry): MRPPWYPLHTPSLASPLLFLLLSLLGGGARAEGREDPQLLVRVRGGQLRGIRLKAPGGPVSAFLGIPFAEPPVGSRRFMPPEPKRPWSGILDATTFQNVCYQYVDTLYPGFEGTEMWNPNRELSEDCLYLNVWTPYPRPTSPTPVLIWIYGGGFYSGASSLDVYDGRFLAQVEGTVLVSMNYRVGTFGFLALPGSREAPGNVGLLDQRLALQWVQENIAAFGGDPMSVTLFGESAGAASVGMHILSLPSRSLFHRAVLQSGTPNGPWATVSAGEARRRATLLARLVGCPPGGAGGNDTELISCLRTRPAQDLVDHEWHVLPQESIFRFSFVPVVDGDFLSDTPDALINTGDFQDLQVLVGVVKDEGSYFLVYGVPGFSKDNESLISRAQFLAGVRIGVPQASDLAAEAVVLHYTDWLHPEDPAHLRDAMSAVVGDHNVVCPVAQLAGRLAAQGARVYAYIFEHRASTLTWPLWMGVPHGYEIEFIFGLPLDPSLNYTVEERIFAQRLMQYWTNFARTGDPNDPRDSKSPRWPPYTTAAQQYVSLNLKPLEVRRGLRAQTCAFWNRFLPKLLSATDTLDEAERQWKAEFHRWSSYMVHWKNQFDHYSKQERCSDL
Procedure, shortened: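 Modified Ellman's method. Inhibition ratio was calculated from absorbance of the AChE-catalysed reaction product. IC50 was taken as the concentration causing 50% loss of enzyme activity.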

[2] = Octanol-buffer partition coefficient, log p of the compound at pH 7.4 for 24 hrs by shake flask method; format: physicochemical
Procedure, shortened: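 Partitioning between n-octanol and buffer at pH 7.4 by the classical shake-flask method. Compound in each phase quantified by reverse-phase HPLC. log P calculated from the phase distribution.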

Acetylcholinesterase [3] = target: T1, Acetylcholinesterase; assay: Inhibition of Sprague-Dawley rat brain AChE using acetylthiocholin iodide as substrate by Michaelis-Menten equation
Procedure, shortened: (§1)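 Kinetic analysis: Km and vmax were determined at several inhibitor concentrations. Ki for the free enzyme came from a linear replot of slope against inhibitor concentration. Ki′ for the enzyme–substrate complex came from a linear replot of intercept against inhibitor concentration.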

Acetylcholinesterase [4] = target: T1, Acetylcholinesterase; assay: Inhibition of Sprague-Dawley rat brain AChE by Michaelis-Menten equation; procedure, shortened: as §1

COc1cc(OC)c(C(=O)/C=C/c2ccccc2)c(O)c1CN(C)C
IC50 (Acetylcholinesterase [1]): 18.8 µM
logD at 24 h [2]: 1.61

CCN(CC)Cc1c(OC)cc(OC)c(C(=O)/C=C/c2ccccc2)c1O
IC50 (Acetylcholinesterase [1]): 15.1 µM
logD at 24 h [2]: 1.69

CCCN(CCC)Cc1c(OC)cc(OC)c(C(=O)/C=C/c2ccccc2)c1O
IC50 (Acetylcholinesterase [1]): 54.8 µM
logD at 24 h [2]: 1.77

COc1cc(OC)c(C(=O)/C=C/c2ccccc2)c(O)c1CN1CCCC1
IC50 (Acetylcholinesterase [1]): 16.1 µM
logD at 24 h [2]: 1.74

COc1cc(OC)c(C(=O)/C=C/c2ccccc2)c(O)c1CN1CCCCC1
IC50 (Acetylcholinesterase [1]): 4.15 µM
Ki (Acetylcholinesterase [3]): 4.58 µM
logD at 24 h [2]: 1.75
Ki (Acetylcholinesterase [4]): 2.75 µM

COc1cc(OC)c(C(=O)/C=C/c2ccccc2)c(O)c1CN1CCOCC1
IC50 (Acetylcholinesterase [1]): 265 µM
logD at 24 h [2]: 1.63

COc1cc(OC)c(C(=O)/C=C/c2ccccc2)c(O)c1CN1CCN(C)CC1
IC50 (Acetylcholinesterase [1]): 12.4 µM
logD at 24 h [2]: 1.58
